Data taken from ChEMBL document CHEMBL1141184, “Synthesis and biological study of a new series of 4'-demethylepipodophyllotoxin derivatives” (J Med Chem, 2005).

Assays:
[1] = target: DNA topoisomerase 2-alpha (Homo sapiens) (UniProt P11388); experiment: Inhibition of human DNA topoisomerase II alpha as percent linear DNA after treatment with 20 uM
L1210 [2] = experiment: Inhibition of L1210 cell proliferation in cytotoxic assay; assay type: functional, cell-based; details: Mus musculus
How it was run: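 Murine L1210 leukaemia cells (nonadherent, exponential growth) in RPMI 1640 with 10% FCS, 2 mM glutamine, 10 mM HEPES pH 7.4; 48 h exposure to serial dilutions (compounds from 5 mM DMSO stock diluted in water). MTT added for 4 h at 37 °C, formazan dissolved in DMSO, OD 540 nm; IC50 by linear regression on linear part of dose–response; triplicate.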

L1210 [3] = experiment: Percentage of L1210 cells in the G2M phase after treatment with compound at 2.5 uM concentration expressed as cell cycle effect; assay type: functional, Mus musculus
How it was run: (§1)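 L1210 cells at 2.5×10^5 cells/mL exposed 21 h to the compound; fixed in 70% ethanol, stained 30 min at 20 °C in D-PBS with 100 µg/mL RNase A and 25 µg/mL propidium iodide; 10^4 cells per sample by flow cytometry; value is % of cells in G2M.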

P388 = experiment: Maximum tolerated dose value on day 1 against mouse P388 leukemia cells; assay type: functional
How it was run: (§2)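 B6D2F1 mice inoculated ip with 10^6 P388 cells (day 0), single iv dose on day 1. MTD = highest dose without toxic death and/or >20% weight loss. T/C (%) = median survival time treated/control ×100.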

Mus musculus [4] = organism: Mus musculus; experiment: Percent median survival time to that of control in mice on day 1; assay type: functional
How it was run: as §2

A549 = experiment: Maximum tolerated dose after treatment on days 14, 21, and 28 against human A549 non-small-cell lung carcinoma
Mus musculus [5] = organism: Mus musculus; experiment: Percent median survival time to that of control in mice on days 14,21 and 28; assay type: functional
How it was run: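 BALB/c nude mice given 10^6 A549 cells orthotopically into left pleural space under anaesthesia; iv treatment on days 14, 21 and 28 after implantation. MTD = dose without toxic death and/or >20% weight loss; T/C (%) = median survival time treated/control ×100.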

L1210 [6] = experiment: Percentage of L1210 cells in the G2M phase after treatment with compound at 1 uM concentration expressed as cell cycle effect; assay type: functional, Mus musculus
How it was run: as §1

L1210 [7] = experiment: Percentage of L1210 cells in the G2M phase after treatment with compound at 25 uM concentration expressed as cell cycle effect; assay type: functional, Mus musculus
How it was run: as §1

L1210 [8] = experiment: Percentage of L1210 cells in the G2M phase after treatment with compound at 0.1 uM concentration expressed as cell cycle effect; assay type: functional, Mus musculus
How it was run: as §1

L1210 [9] = experiment: Percentage of L1210 cells in the G2M phase after treatment with compound at 10 uM concentration expressed as cell cycle effect; assay type: functional, Mus musculus
How it was run: as §1

DNA topoisomerase 2-alpha (Homo sapiens), sequence (P11388 whole entry): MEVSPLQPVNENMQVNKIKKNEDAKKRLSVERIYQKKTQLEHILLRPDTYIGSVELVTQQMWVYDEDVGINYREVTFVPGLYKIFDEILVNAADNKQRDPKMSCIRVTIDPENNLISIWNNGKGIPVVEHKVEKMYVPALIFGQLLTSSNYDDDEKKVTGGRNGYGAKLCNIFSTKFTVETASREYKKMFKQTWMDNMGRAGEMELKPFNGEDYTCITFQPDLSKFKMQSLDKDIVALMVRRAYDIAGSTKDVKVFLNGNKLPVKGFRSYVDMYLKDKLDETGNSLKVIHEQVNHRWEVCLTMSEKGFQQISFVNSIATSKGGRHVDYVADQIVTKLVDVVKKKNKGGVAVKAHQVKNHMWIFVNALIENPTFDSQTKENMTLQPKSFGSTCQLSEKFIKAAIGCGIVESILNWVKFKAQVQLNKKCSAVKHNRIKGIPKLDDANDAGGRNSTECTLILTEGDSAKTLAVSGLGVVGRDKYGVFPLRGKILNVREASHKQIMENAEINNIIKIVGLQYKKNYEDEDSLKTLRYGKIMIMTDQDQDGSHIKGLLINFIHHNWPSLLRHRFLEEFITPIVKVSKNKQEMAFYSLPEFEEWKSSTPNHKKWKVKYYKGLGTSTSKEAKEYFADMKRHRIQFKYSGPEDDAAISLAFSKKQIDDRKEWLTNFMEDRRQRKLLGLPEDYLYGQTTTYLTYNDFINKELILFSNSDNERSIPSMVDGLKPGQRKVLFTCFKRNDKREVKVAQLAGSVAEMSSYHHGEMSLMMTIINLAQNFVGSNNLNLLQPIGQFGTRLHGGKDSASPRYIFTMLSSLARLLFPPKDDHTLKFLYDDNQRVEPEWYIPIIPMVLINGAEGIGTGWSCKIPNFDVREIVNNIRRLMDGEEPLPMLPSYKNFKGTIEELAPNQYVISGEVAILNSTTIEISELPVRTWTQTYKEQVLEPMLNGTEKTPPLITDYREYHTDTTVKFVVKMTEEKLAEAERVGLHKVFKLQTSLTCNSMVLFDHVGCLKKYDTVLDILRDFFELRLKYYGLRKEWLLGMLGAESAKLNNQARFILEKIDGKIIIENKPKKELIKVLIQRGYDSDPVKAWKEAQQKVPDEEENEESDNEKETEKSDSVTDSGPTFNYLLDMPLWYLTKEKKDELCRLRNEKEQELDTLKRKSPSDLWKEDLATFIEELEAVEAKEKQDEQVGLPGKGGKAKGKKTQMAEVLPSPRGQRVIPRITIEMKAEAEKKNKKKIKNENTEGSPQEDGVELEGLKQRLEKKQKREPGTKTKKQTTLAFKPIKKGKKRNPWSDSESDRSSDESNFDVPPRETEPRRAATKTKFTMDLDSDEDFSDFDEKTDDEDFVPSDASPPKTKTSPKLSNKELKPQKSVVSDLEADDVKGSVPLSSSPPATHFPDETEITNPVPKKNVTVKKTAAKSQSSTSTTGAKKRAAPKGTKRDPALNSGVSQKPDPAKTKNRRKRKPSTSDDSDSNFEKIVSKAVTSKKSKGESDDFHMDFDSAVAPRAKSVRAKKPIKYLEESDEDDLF

Row | Compound | percent linear DNA [1] | IC50 (L1210 [2]) | further results
1 | COc1cc([C@@H]2c3cc4c(cc3[C@@H](OC(=O)N(C)CCCN(C)C)[C@H]3C(=O)OC[C@H]23)OCO4)cc(OC)c1O | 0% | 21000 nM | 
2 | COc1cc([C@@H]2c3cc4c(cc3[C@@H](OC(=O)NCCCN)C3COC(=O)[C@@H]32)OCO4)cc(OC)c1O (stereo not given in full) | 38% | 1300 nM | 
3 | COc1cc([C@@H]2c3cc4c(cc3[C@@H](CCN(C)CCN(C)C)C3COC(=O)[C@@H]32)OCO4)cc(OC)c1O (stereo not given in full) | 57% | 600 nM | Activity (L1210 [3]): 75%
4 | COc1cc([C@@H]2c3cc4c(cc3[C@@H](O[C@@H]3O[C@@H]5CO[C@@H](C)O[C@H]5[C@H](O)[C@H]3O)[C@H]3COC(=O)[C@H]23)OCO4)cc(OC)c1O [ETOPOSIDE] | 50% |  | MTD (P388): 100 mg/kg; Activity (L1210 [3]): 76%; T/C (Mus musculus [4]): 233%; MTD (A549): 70 mg/kg; T/C (Mus musculus [5]): 131%
5 | COc1cc([C@@H]2c3cc4c(cc3[C@@H](OC(=O)N(C)CCCN)C3COC(=O)[C@@H]32)OCO4)cc(OC)c1O (stereo not given in full) | 8% | 240 nM | 
6 | COc1cc([C@@H]2c3cc4c(cc3[C@@H](OC(=O)N(C)CCN(C)C)C3COC(=O)[C@@H]32)OCO4)cc(OC)c1O (stereo not given in full) | 27% | 1700 nM | MTD (P388): 50 mg/kg; Activity (L1210 [3]): 77%; T/C (Mus musculus [4]): 182%; MTD (A549): 25 mg/kg; T/C (Mus musculus [5]): 102%
7 | COc1cc([C@@H]2c3cc4c(cc3[C@@H](OCNCCN(C)C)C3COC(=O)[C@@H]32)OCO4)cc(OC)c1O (stereo not given in full) |  | 27900 nM | 
8 | COc1cc([C@@H]2c3cc4c(cc3[C@@H](OC(=O)NCCCN(C)C)C3COC(=O)[C@@H]32)OCO4)cc(OC)c1O (stereo not given in full) | 58% | 340 nM | Activity (L1210 [6]): 72%
9 | COc1cc([C@@H]2c3cc4c(cc3[C@@H](OC(=O)N(C)CCCN(C)C)C3COC(=O)[C@@H]32)OCO4)cc(OC)c1O (stereo not given in full) | 17% | 960 nM | 
10 | COc1cc([C@@H]2c3cc4c(cc3[C@@H](OC(=O)N(C)CCN(C)C)[C@H]3C(=O)OC[C@H]23)OCO4)cc(OC)c1O | 0% | 5200 nM | Activity (L1210 [7]): 77%
11 | COc1cc([C@@H]2c3cc4c(cc3[C@@H](OC(=O)NCCCN)[C@H]3C(=O)OC[C@H]23)OCO4)cc(OC)c1O | 0% | 4300 nM | 
12 | COc1cc([C@@H]2c3cc4c(cc3[C@@H](OC(=O)NCCN(C)C)C3COC(=O)[C@@H]32)OCO4)cc(OC)c1O (stereo not given in full) | 56% | 38 nM | MTD (P388): 6.25 mg/kg; T/C (Mus musculus [4]): 192%; MTD (A549): 6.25 mg/kg; Activity (L1210 [8]): 67%; T/C (Mus musculus [5]): 151%
13 | COc1cc([C@@H]2c3cc4c(cc3[C@@H](OC(=O)NCCCN(C)C)[C@H]3C(=O)OC[C@H]23)OCO4)cc(OC)c1O | 0% | 1400 nM | Activity (L1210 [9]): 65%
14 | COc1cc([C@@H]2c3cc4c(cc3[C@@H](OC(=O)NCCN(C)C)[C@H]3C(=O)OC[C@H]23)OCO4)cc(OC)c1O | 64% | 88 nM | Activity (L1210 [6]): 83%; MTD (P388): 12.5 mg/kg; T/C (Mus musculus [4]): 214%; MTD (A549): 6.25 mg/kg; T/C (Mus musculus [5]): 152%
